Bioassay records (PubChem)
A selection: hits, their analogues and other compounds. The true share with any hit is near 2.4%.
HNF4A DNA FP: change in binding of human HNF4 alpha to DNA | HNF4a-FITC DNA binding, fluorescence polarization, 1 h | activity change, % at 10 µM | actives 0.3% (n = 360,000) | AID 1224865; in the data active = activity change above about 30%, passing the limit was not always enough
Rpn11 inh: blocks the human proteasome subunit Rpn11 | O00487 | human 26S proteasome, Ub4-pepOG fluorescence polarization; 20S core pre-blocked with epoxomicin | inhibition, % at 20 µM | actives 0.59% (n = 360,000);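 active = inhibition at 20 µM, scaled to each plate's controls, above about 33%, limit read from the data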
Target sequence (O00487 whole entry, looked up): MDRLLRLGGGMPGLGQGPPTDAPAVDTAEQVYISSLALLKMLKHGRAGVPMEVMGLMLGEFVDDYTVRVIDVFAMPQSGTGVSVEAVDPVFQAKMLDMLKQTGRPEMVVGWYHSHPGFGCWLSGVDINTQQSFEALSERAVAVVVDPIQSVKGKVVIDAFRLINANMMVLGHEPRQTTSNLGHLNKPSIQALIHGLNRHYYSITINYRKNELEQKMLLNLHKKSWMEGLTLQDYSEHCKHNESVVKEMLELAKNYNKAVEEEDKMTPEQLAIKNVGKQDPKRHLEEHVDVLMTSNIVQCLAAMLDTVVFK
Neddylation inh: cullin neddylation inhibition | TR-FRET cullin neddylation, biochemical | inhibition, % at 25 µM | actives 0.58% (n = 360,000); in the data active = inhibition above about 36%
Rin1-Abl PPI inh: inhibitors of human Rin1-Abl protein interaction; P00519+Q13671; TR-FRET Rin1/Abl binding, biochemical; inhibition, % at 7.35 µM; actives 0.4% (n = 360,000); in the data active = inhibition above about 5%, passing the limit was not always enough
TPT1 inh: inhibitors of Candida albicans tRNA 2'-phosphotransferase TPT1; recombinant caTPT1, FP RNA substrate dephosphorylation; inhibition, % at 5 µM; actives 0.81% (n = 300,000);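 active = inhibition above the mean of all tested compounds plus 3 SD, set per screening campaign, cut at about 24% in these data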;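 note: plate controls were DMSO alone for no effect and ferristatin control at 100 nM for full effect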
CSN deneddyl inh: inhibitors of human CSN-mediated cullin deneddylation | inhibition, % at 12.5 µM | AID 651999 | Q92905 | actives 0.38% (n = 360,000) | Purified CSN, SCF-Nedd8-OG deneddylation, fluorescence polarization;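 active = pattern-corrected inhibition above about 35%, with an unprinted fluorescence ratio check between 0.5 and 1.5, limit read from the data, passing the limit was not always enough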;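 note: 0% = enzyme with substrate and 100% = substrate without enzyme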
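assay system = purified human Csn5 enzyme expressed in HEK293T cells | amount = 0.24 nM enzyme | buffer or medium = Tris/NaCl/DTT buffer, pH 7.5 | reagent = 10 nM SCFSkp2-Nedd8OG | compound = one concentration, 12.5 µM, 0.25% DMSO | times = 90 min reaction at room temperature | signal = FP | read-out basis = % inhibition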
Rin1 Abl conf: Rin1-Abl interaction inhibition confirmation; TR-FRET Rin1-Abl binding, purified proteins; shares compounds with Rin1-Abl PPI inh; inhibition, % at 7.35 µM; actives 49% (n = 1,300); AID 602124
GFP quench-1: quenches GFP fluorescence, counter-screen for Rin1-Abl inhibitors; shares compounds with Rin1-Abl PPI inh; inhibitors/quenchers counterscreen; inhibition, % at 6.75 µM; actives 8.5% (n = 1,300); AID 602125;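 note: ABL1-eGFP fusion protein alone without its partner RIN1-SBP; 0% = protein with vehicle and 100% = wells lacking protein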
GFP quench dose: GFP fluorescence interference dose response. shares compounds with Rin1-Abl PPI inh. GFP fluorescence interference/quenching counterscreen. AID 602182. IC50, µM. 230 tested, under 10 active; call rule not given here;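 note: ABL1-eGFP fusion protein alone without its RIN1 binding partner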
GFP quench-2: GFP quenching artifact for Rin1-Abl inhibitor hits | 25 tested, under 10 active | IC50, µM | shares compounds with Rin1-Abl PPI inh | GFP fluorescence quenching counterscreen, biochemical; call rule not given here
The depositor's hits bear a star; · = no result shown. Cut-off read from the data, not from the text of the source, unless noted: active = inhibition above about 6.5%; inactive = the rest.

SMILES	HNF4A DNA FP	Rpn11 inh	Neddylation inh	Rin1-Abl PPI inh	TPT1 inh	CSN deneddyl inh	Rin1 Abl conf	GFP quench-1	others
CN(/N=C/c1ccccc1Cl)c1ncc(Cl)cc1C(F)(F)F	1	-5	-6	0	1	4	·	·
O=C(O)c1ccc(/C=C2/SC(=S)N(Cc3ccccc3)C2=O)cc1	-4	0	5	-2	·	5	·	·
C[C@H]1CN([C@@H](C)CO)C(=O)CCCn2nncc2CO[C@H]1CN(C)S(=O)(=O)c1cccc(F)c1	-6	6	-3	-1	·	3	·	·
[O-]/[N+](=C/c1ccccc1)c1ccccc1	2	5	-1	3	·	7	·	·
CCOC(=O)CC1COCCN1C(=O)c1cc(COc2ccccc2SC)on1 (stereo not drawn)	1	-1	-1	3	·	2	·	·
C[C@@H]1O[C@@H](Oc2c(-c3cc(O)c(O)c(O)c3)oc3cc(O)cc(O)c3c2=O)[C@H](O)[C@H](O)[C@H]1O	-1	0	-39	44*	-3	1	45*	17*
CC1(c2nnc(-c3ccncc3)o2)CC(c2ccc(Cl)cc2)=NO1 (stereo not drawn)	-2	0	-16	17*	-3	0	23*	-2
O=C(c1ccco1)N1CCN(Cc2cc(=O)c(OCc3ccccc3Cl)co2)CC1	3	-2	13	14*	1	-5	10*	1
CCC(=O)Nc1ccc(-c2nnc(SCC(=O)Nc3nccs3)n2C)cc1	3	-1	3	7.2*	-4	-3	5	1
Cc1c(NC(=O)c2ccc(NS(=O)(=O)c3ccccc3)cc2)c(=O)n(-c2ccccc2)n1C	1	-7	0	1	2	-4	·	·
CCOC(=O)c1sc2nc(-c3ccccc3)ccc2c1N	3	0	·	-1	5	-4	·	·
O=c1c2ccccc2nc(/C=C/c2ccc([N+](=O)[O-])cc2)n1CCCO	-1	2	-22	-4	2	1	·	·
CCC(C)N1C(=O)CCC1C(=O)N1CCN(c2ccccc2F)CC1 (stereo not drawn)	-2	0	5	5.3*	0	6	-1	0
CCN(CC)Cc1oc(CO)cc(=O)c1O	-6	-12	-1	26*	0	3	11*	2
C=CCn1c(SCC(=O)N2CCOCC2)nnc1C(C)NC(=O)c1ccccc1 (stereo not drawn)	0	2	9	7.2*	-3	0	-1	0
CCOc1ccccc1NC(=O)CN1c2cccc3cccc(c23)S1(=O)=O	1	11	44*	-4	·	-4	·	·
CCn1ccc(C(=O)N2CCN(c3ncccn3)CC2)n1	-2	-6	13	7.3*	3	2	6.3*	-1
COCCCNC(=S)N/N=C/c1ccc(O)cc1O	-2	-4	9	-2	-2	1	·	·
Cc1[nH][nH]c(=O)c1C(c1ccc(-c2cccc(Cl)c2)o1)c1c(C)[nH][nH]c1=O	-2	14	-13	7.9*	1	6	8.5*	4
CC[C@]12c3[nH]c4ccc(Cl)cc4c3CCN1C(=O)[C@@H](CC(=O)NC/C=C(\C)CCC=C(C)C)C[C@@H]2C(=O)N1CCN(C(=O)c2ccco2)CC1	-3	6	1	-4	·	0	·	·
Cc1ccc(-c2nnc(SCC(=O)Nc3nccs3)n2N)cc1	5	2	3	8.0*	-1	4	9.9*	0
C#CCOc1ccc(/C=C2/C(=O)N(c3cccc(C(=O)O)c3)N=C2C)cc1OC	-5	-7	2	16*	4	13	2	0
